From ChEMBL document CHEMBL1781954, “Synthesis and antitumor activity of novel pyrido[2,3-d][1,2,4]triazolo[4,3-a]pyrimidin-5-one derivatives” (Eur J Med Chem, 2011) come the findings set out here.

Molecules are shown by their SMILES. Values after ≈ are worked out from the molar mass of the structure shown.

The test system of the assay is MCF7. As to the kind of experiment: Cytotoxicity against human MCF7 cells assessed as inhibition of cell viability after 48 hrs by Sulforhodamine B assay. The format is functional, cell-based. To be noted: MCF7, 48 h. The procedure, abridged: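 MCF7 cells seeded at 10⁴ cells/well and left 24 h to attach. Compounds in DMSO diluted with saline were added at 0, 1, 2.5, 5 and 10 (triplicate wells per dose). After 48 h at 37 °C in 5% CO₂, cells were fixed with trichloroacetic acid and stained 30 min with 0.4% SRB in 1% acetic acid. Bound dye was recovered in Tris-EDTA and read on an ELISA reader. IC50 was taken from surviving fraction versus concentration curves.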
A general note: The SRB assay estimates cell density from bound dye.
`O=c1[nH]c(=S)[nH]c2nc(-c3ccccc3)cc(-c3ccc(Cl)cc3)c12`: the IC50 (as a rule, the concentration that gives 50% inhibition) was 5.11 µg/mL (≈ 14 µM).
`O=c1c2c(-c3ccc(Cl)cc3)cc(-c3ccccc3)nc2nc2[nH]ncn12`: the IC50 stood at 21.6 µg/mL (≈ 57.8 µM).
The result for `Cc1n[nH]c2nc3nc(-c4ccccc4)cc(-c4ccc(Cl)cc4)c3c(=O)n12` reads more than 50 µg/mL; that for `CCc1n[nH]c2nc3nc(-c4ccccc4)cc(-c4ccc(Cl)cc4)c3c(=O)n12`, 14 µg/mL (≈ 34.8 µM).
The result for `O=c1[nH][nH]c2nc3nc(-c4ccccc4)cc(-c4ccc(Cl)cc4)c3c(=O)n12` reads 24.3 µg/mL (≈ 62.3 µM); that for `O=c1c2c(-c3ccc(Cl)cc3)cc(-c3ccccc3)nc2nc2[nH][nH]c(=S)n12`, 6.78 µg/mL (≈ 16.7 µM); that for `CSc1n[nH]c2nc3nc(-c4ccccc4)cc(-c4ccc(Cl)cc4)c3c(=O)n12`, 3.89 µg/mL (≈ 9.26 µM).
The result for `CCSc1n[nH]c2nc3nc(-c4ccccc4)cc(-c4ccc(Cl)cc4)c3c(=O)n12` reads 5.2 µg/mL (≈ 12 µM).
`O=c1c2c(-c3ccc(Cl)cc3)cc(-c3ccccc3)nc2nc2[nH]nc(SCc3ccccc3)n12`: the IC50 is 12.6 µg/mL (≈ 25.4 µM).
For `CCOC(=O)CSc1n[nH]c2nc3nc(-c4ccccc4)cc(-c4ccc(Cl)cc4)c3c(=O)n12`, the IC50 is 4.5 µg/mL (≈ 9.15 µM).
The result for `O=c1c2c(-c3ccc(Cl)cc3)cc(-c3ccccc3)nc2nc2[nH]nc(-c3ccccc3)n12` reads 9.22 µg/mL (≈ 20.5 µM).
The result for `Cc1ccc(-c2n[nH]c3nc4nc(-c5ccccc5)cc(-c5ccc(Cl)cc5)c4c(=O)n23)cc1` reads 9.07 µg/mL (≈ 19.6 µM); that for `Nc1n[nH]c2nc3nc(-c4ccccc4)cc(-c4ccc(Cl)cc4)c3c(=O)n12`, 3.74 µg/mL (≈ 9.62 µM).
The result for `O=c1c2c(-c3ccc(Cl)cc3)cc(-c3ccccc3)nc2nc2[nH]nc(CCl)n12` reads 11.7 µg/mL (≈ 27.7 µM).
